# Experimental data published in ChEMBL document CHEMBL1811839, “Lindenane disesquiterpenoids with anti-HIV-1 activity from Chloranthus japonicus” (J Nat Prod, 2011).
# Assays:
# [1] = test system: Human immunodeficiency virus 1; experiment: (§1) Antiviral activity against Human immunodeficiency virus 1 NL 4.3 harboring reverse transcriptase K103N mutant pseudotyped with VSV-G envelope co-transfected with luciferase gene infected in 293T cells assessed as inhibition of HIV1 replication administered 15 mins prior to infection measured after 48 hrs post infection by luciferase assay; format: functional, organism-based; settings: Human immunodeficiency virus 1, NL 4.3, HEK-293T
# Summary of the method: (§2)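 VSV-G plasmid co-transfected with env-deficient pNL4-3.luc.R-E vector (wild-type, RT-K103N or RT-Y181C) into 293T cells by modified Ca3(PO4)2 method; medium changed 16 h post-transfection; virion supernatant harvested 48 h, 0.45 μm filtered, p24 ELISA-quantified and diluted to 0.2 ng p24/mL. Target 293T cells plated 6 × 10^4/well a day before; compounds in DMSO added 15 min before infection; luciferase in lysates read 48 h post-infection; EFV positive control.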
# [2] = test system: Human immunodeficiency virus 1; experiment: as §1, with “Y181C” for “K103N”; format: functional, organism-based; settings: Human immunodeficiency virus 1, NL 4.3, HEK-293T; summary of the method: as §2
# [3] = Therapeutic index, ratio of CC50 for against human C8166 cells to EC50 for HIV-1; format: cell-based; settings: read-out: Ratio CC50/EC50
# [4] = test system: Human immunodeficiency virus 1; experiment: Antiviral activity against wild type Human immunodeficiency virus 1 NL 4.3 pseudotyped with VSV-G envelope co-transfected with luciferase gene infected in human 293T cells assessed as inhibition of HIV1 replication administered 15 mins prior to infection measured after 48 hrs post infection by luciferase assay; format: functional, organism-based; settings: Human immunodeficiency virus 1, NL 4.3, HEK-293T; summary of the method: as §2
# [5] = Cytotoxicity against human C8166 cells by MTT assay; format: cell-based
# Summary of the method: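 MTT assay on C8166 cells yielding CC50.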
# [6] = test system: Human immunodeficiency virus 1; experiment: Antiviral activity against Human immunodeficiency virus 1 assessed as inhibition of virus-induced cytopathic effects by cell based assay; format: functional, organism-based
# Summary of the method: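 HIV-1 cytopathic-effect inhibition assay yielding EC50; AZT positive control.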
SMILES,EC50 [1] [nM],EC50 [2] [nM],selectivity ratio [3],EC50 [4] [nM],CC50 [5] [nM],EC50 [6] [nM]
O=C1Nc2ccc(Cl)cc2[C@@](C#CC2CC2)(C(F)(F)F)O1 [EFAVIRENZ],24,2,,,,
COC(=O)/C(C)=C1\C(=O)[C@H](O)[C@]2(C)C3=C(C[C@@H]4[C@]5(OC(=O)C6=C5C[C@H]5[C@](O)(COC(=O)/C(C)=C/COC(=O)CCC(=O)OC6)[C@H]6C[C@H]6[C@]45C)[C@H]31)[C@H]1C[C@H]12 [SHIZUKAOL B],470,500,14.4,220,20,1.4
C/C=C(\C)C(=O)OCC1=C2C[C@H]3[C@H](O)[C@H]4C[C@H]4[C@]3(C)[C@@H]3C[C@@]4(O)C5=C(/C(=C(/C)C(=O)OC)C(=O)[C@H](O)[C@@]5(C)[C@@H]5C[C@@H]54)[C@]23OC1=O [SHIZUKAOL C],1360,1000,5.56,980,89,16
COC(=O)/C(C)=C1\C(=O)[C@H](O)[C@]2(C)C3=C(C[C@@H]4[C@]5(OC(=O)C6=C5C[C@H]5[C@](O)(COC(=O)/C=C(\C)COC(=O)CCC(=O)OC6)[C@H]6C[C@H]6[C@]45C)[C@H]31)[C@H]1C[C@H]12 [SHIZUKAOL F],3390,4050,10.9,110,47,4.3
COC(=O)/C(C)=C1\C(=O)[C@H](O)[C@]2(C)C3=C(C[C@@H]4[C@]5(OC(=O)C6=C5C[C@H]5[C@](O)(COC(=O)/C=C(\C)COC(=O)[C@@H](O)CC(=O)OC6)[C@H]6C[C@H]6[C@]45C)[C@H]31)[C@H]1C[C@H]12 [SHIZUKAOL H],2350,860,6.67,830,22,3.3
Cc1cn([C@H]2C[C@H](N=[N+]=[N-])[C@@H](CO)O2)c(=O)[nH]c1=O [ZIDOVUDINE],,,1.02e+06,,,
